Source: PubChem BioAssay (several laboratories)
Hits are enriched below; roughly 2.6% of the tested compounds scored in any of these assays.
SENP7 block: SENP7 protease inhibition; Q9BQF6; recombinant SENP7, Z-RLRGG-aminoluciferin luminescence, 40 min; inhibition, % at 5 µM; hit rate 1.5% among 330,000; AID 434973;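 active means inhibition above about 50% at the single test dose, limit read from the data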;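 further: plate controls were DMSO with enzyme for no effect and no enzyme buffer wells for full effect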
Target sequence (Q9BQF6 706-1050 limits assumed): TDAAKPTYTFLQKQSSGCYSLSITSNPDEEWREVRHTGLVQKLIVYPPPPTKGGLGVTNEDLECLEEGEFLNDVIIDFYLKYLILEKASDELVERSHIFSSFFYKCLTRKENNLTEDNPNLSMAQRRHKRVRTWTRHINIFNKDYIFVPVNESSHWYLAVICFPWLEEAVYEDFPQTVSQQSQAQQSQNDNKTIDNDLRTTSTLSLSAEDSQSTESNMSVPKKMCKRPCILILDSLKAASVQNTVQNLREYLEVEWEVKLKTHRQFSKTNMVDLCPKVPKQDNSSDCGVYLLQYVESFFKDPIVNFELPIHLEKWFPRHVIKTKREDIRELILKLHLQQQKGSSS
SENP8 block-1: blocks the human protease SENP8; purified SENP8, Z-RLRGG-aminoluciferin cleavage, luminescence; inhibition, % at 10 µM; hit rate 1.2% among 330,000; AID 2540; in the data active means inhibition above about 50%
SENP6 block: blocks the human protease SENP6; inhibition, % at 10 µM; hit rate 1.8% among 330,000; Recombinant SENP6 catalytic domain, aminoluciferin luminescence; Q9GZR1;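 active means inhibition above about 50% at the single tested dose, limit read from the data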;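 further: plate controls were DMSO wells with enzyme for no effect and DMSO wells lacking enzyme for full effect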
SENP8 block-2: inhibitors of human SENP8 protease; Q96LD8; recombinant SENP8, Nedd8 substrate fluorescence; inhibition, % at 20 µM; hit rate 0.64% among 360,000; AID 602440; in the data active means inhibition mostly above about 40%, no sharp cut-off; inactive means mostly below about 27%
SENP1 FRET inh: blocks the human SENP1 SUMO protease catalytic domain; Q9P0U3; recombinant SENP1 catalytic domain, CyPet-SUMO1-YPet FRET cleavage; AID 624204; hit rate 0.21% among 360,000; inhibition, % at 10 µM;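 active means inhibition at least 30% at 10 µM, raw YFP signal under a set limit, fluorescence ratio 0.5 to 1.5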;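 further: 0% = enzyme with DMSO and 100% = no enzyme wells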
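Controls: no-enzyme wells low, DMSO-plus-enzyme wells high control. Test system: human recombinant His6-tagged SENP1 catalytic domain enzyme. Reagent: SFCypet-SUMO1-SFYpet FRET protein substrate, 25 nM final. Doses: one dose per compound, 10 µM, 0.5% DMSO. Detection: FRET, CFP and YFP emission. Timing: 50 min reaction at room temperature.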
Platelet DG rel: platelet dense granule release activity; human platelet-rich plasma, SFLLRN dense granule ATP release, luminescence; inhibition, %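 (compounds screened at 7.5 µM in platelet-rich plasma)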; hit rate 0.22% among 300,000;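 active means mean replicate score, as percent of positive control, at or above 50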
SENP8 confirm: confirmation of human SENP8 protease inhibitors; shares compounds with SENP7 block; Recombinant SENP8, Z-RLRGG-aminoluciferin luminescence, 60 min; inhibition, % at 12.5 µM; hit rate 40% among 6,200; AID 488912;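 active means mean inhibition across replicates above about 50%, limit read from the data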
SENP6 conf: confirmation of human SENP6 protease inhibitors; shares compounds with SENP7 block; recombinant SENP6, Z-RLRGG-aminoluciferin luminescence; inhibition, % at 12.5 µM; hit rate 58% among 6,200; AID 488915
SENP7 conf: human SENP7 inhibition, confirmed | inhibition, % at 12.5 µM | recombinant SENP7, Z-RLRGG-aminoluciferin luminescence, 40 min | shares compounds with SENP7 block | AID 488917 | hit rate 69% among 6,200
Casp3 SENP sel: selectivity test for SENP inhibitors: human caspase-3 inhibition. AID 488918. inhibition, % at 12.5 µM. shares compounds with SENP7 block. purified caspase-3, Z-DEVD-aminoluciferin luminescence, 60 min. hit rate 60% among 6,200;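 active means mean inhibition above about 50%, limit read from the data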;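 further: plate controls were enzyme with DMSO for no effect and wells without caspase-3 for full effect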
SENP luc ctr: interferes with luciferase luminescence in SENP counter-screen | hit rate 39% among 6,200 | inhibition, % at 12.5 µM | shares compounds with SENP7 block | Pre-incubated SENP8/Z-RLRGG-aminoluciferin, luciferase luminescence interference;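 active means mean inhibition above about 50% when retested at one dose, limit read from the data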;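 further: plate controls were DMSO wells with completed reaction for no effect and substrate without enzyme for full effect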
* marks the source's active call; other numbers are inactive results.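 How the source made its calls, unless noted: active means mean inhibition above about 50% in the one-dose retest (limit read from the data); inactive means the rest.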

How did CCOC(=O)C1=CCN(S(=O)(=O)c2ccc(Br)cc2)C1c1ccc(C)cc1 (centres undefined) do in these assays?
SENP8 block-2: 16; SENP1 FRET inh: 1

How did CC(C)c1ccc(-c2nnn(CCC(=O)O)n2)cc1 do in these assays?
SENP7 block: 26; SENP8 block-1: 71*; SENP6 block: 59*; SENP8 block-2: 19; SENP1 FRET inh: 4; Platelet DG rel: -2; SENP8 confirm: -6; SENP6 conf: 68*; SENP7 conf: 84*; Casp3 SENP sel: 21; SENP luc ctr: 22

How did N/C(=N\c1nc(CSc2ccccn2)cc(=O)[nH]1)Nc1ccc(Cl)cc1Cl do in these assays?
SENP7 block: 13; SENP8 block-1: 3; SENP6 block: 3; SENP8 block-2: 21; SENP1 FRET inh: 2; Platelet DG rel: -3

How did C=C1CCN(c2ccc(C(=O)NCCC)cc2[N+](=O)[O-])CC1 do in these assays?
SENP7 block: -4; SENP8 block-1: -8; SENP6 block: -15; SENP8 block-2: 17; SENP1 FRET inh: 2; Platelet DG rel: 2

Results for Cc1ccc(S/C=C\C(=O)c2ccccc2)cc1 ?
SENP7 block: 92*; SENP8 block-1: 82*; SENP6 block: 87*; SENP8 block-2: 15; SENP1 FRET inh: 1; Platelet DG rel: 20; SENP8 confirm: 6; SENP6 conf: 90*; SENP7 conf: 79*; Casp3 SENP sel: 64*; SENP luc ctr: 55*

Results for Cc1cccc(OCC(=O)Nc2nccs2)c1C ?
SENP7 block: 96*; SENP8 block-1: 90*; SENP6 block: 95*; SENP8 block-2: 1; SENP1 FRET inh: -3; Platelet DG rel: -17; SENP8 confirm: 89*; SENP6 conf: 92*; SENP7 conf: 100*; Casp3 SENP sel: 94*; SENP luc ctr: 87*

Results for COc1ccc2cc(-c3ccccc3F)ncc2c1 ?
SENP7 block: 100*; SENP8 block-1: 97*; SENP6 block: 97*; SENP8 block-2: -119; SENP1 FRET inh: -3; SENP8 confirm: 98*; SENP6 conf: 99*; SENP7 conf: 103*; Casp3 SENP sel: 96*; SENP luc ctr: 97*

How did Nc1ccccc1-c1nc2ccccc2s1 do in these assays?
SENP7 block: 59*; SENP8 block-1: 54*; SENP6 block: 76*; SENP8 block-2: -437; SENP1 FRET inh: -115; Platelet DG rel: 4; SENP8 confirm: 61*; SENP6 conf: 83*; SENP7 conf: 96*; Casp3 SENP sel: 55*; SENP luc ctr: 44

How did O=C(c1cccs1)N1CCCc2ccccc21 do in these assays?
SENP7 block: 2; SENP8 block-1: -4; SENP6 block: -13; SENP8 block-2: 9; SENP1 FRET inh: 1; Platelet DG rel: -2

What do the screens show for `COC(=O)c1c(NC(=O)c2ccc(C)o2)sc2c1CCCCC2`?
SENP7 block: -4; SENP8 block-1: -12; SENP6 block: -19; SENP8 block-2: -294; SENP1 FRET inh: -4; Platelet DG rel: -1

Results for O=C(Nc1ccc2ccccc2c1)c1onc2c1CCCC2 ?
SENP7 block: 52*; SENP8 block-1: 65*; SENP6 block: 80*; SENP8 block-2: 1; SENP1 FRET inh: -3; Platelet DG rel: 1; SENP8 confirm: 39; SENP6 conf: 82*; SENP7 conf: 93*; Casp3 SENP sel: 60*; SENP luc ctr: 44
